Experimental data from ChEMBL document CHEMBL1154602, “Toward a rational design of multitarget-directed antioxidants: merging memoquin and lipoic acid molecular frameworks” (J Med Chem, 2009).
The source made the active and inactive calls. No cut-off for these calls is given here.

What was measured:
T67 [1] = experiment: Antioxidant activity in human T67 cells assessed as inhibition of tert-butyl hydroperoxide-induced ROS production at 10 uM after 24 hrs by fluorescence assay; type: functional, cell-based
In short: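 T67 cells without sulforaphane pretreatment; ROS formation induced by t-BuOOH; oxidized form tested at 10 μM; significance set at p ≤ 0.05 versus t-BuOOH-treated cells.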

T67 [2] = experiment: Antioxidant activity in human T67 cells assessed as inhibition of tert-butyl hydroperoxide-induced ROS production at 10 uM after 24 hrs by fluorescence assay in presence of 2.5 uM sulforaphane treated for 24 hrs before compound addition; type: functional, cell-based
In short: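 T67 cells pretreated with 2.5 μM sulforaphane to raise NQO1 activity; ROS formation induced by t-BuOOH; oxidized form tested at 10 μM; significance set at p ≤ 0.05 versus t-BuOOH + sulforaphane-treated cells.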

[3] = Inhibition of amyloid beta (1 to 42) self-aggregation assessed as amyloid fibril formation at 10 uM by thioflavin-T based fluorometric assay
In short: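 Self-induced Aβ(1-42) aggregation at 50 μM, test compound at 10 μM; percent inhibition reported with SEM.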

Acetylcholinesterase = Acetylcholinesterase (Homo sapiens, UniProt P22303); experiment: Inhibition of human recombinant AChE by Ellman's method
In short: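 Human recombinant AChE. IC50 is the inhibitor concentration that decreases enzyme activity by 50%. Values are the mean of two independent measurements, each run in triplicate, with SEM.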

Bos taurus [4] = species: Bos taurus; experiment: Antioxidant activity in bovine heart submitochondrial particles assessed as inhibition of antimycin A-induced ROS production at 10 uM by fluorescence assay; type: functional
In short: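 Submitochondrial particles given NADH; ROS production triggered by antimycin A addition. Quinone (oxidized) form tested at 10 μM.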

Bos taurus [5] = species: Bos taurus; experiment: Antioxidant activity in bovine heart submitochondrial particles assessed as inhibition of antimycin A-induced ROS production at 10 uM pretreated for 30 mins with human NQO1 by fluorescence assay; type: functional
In short: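 Submitochondrial particles given NADH; ROS production triggered by antimycin A. Compound first reduced by 30 min preincubation with purified human NQO1 using NADH as substrate, reaction then stopped with 10 μM dicumarol; tested at 10 μM.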

Cholinesterase = Cholinesterase (Homo sapiens, UniProt P06276); experiment: Inhibition of human recombinant BChE by Ellman's method
Chain of Cholinesterase (P06276 whole entry): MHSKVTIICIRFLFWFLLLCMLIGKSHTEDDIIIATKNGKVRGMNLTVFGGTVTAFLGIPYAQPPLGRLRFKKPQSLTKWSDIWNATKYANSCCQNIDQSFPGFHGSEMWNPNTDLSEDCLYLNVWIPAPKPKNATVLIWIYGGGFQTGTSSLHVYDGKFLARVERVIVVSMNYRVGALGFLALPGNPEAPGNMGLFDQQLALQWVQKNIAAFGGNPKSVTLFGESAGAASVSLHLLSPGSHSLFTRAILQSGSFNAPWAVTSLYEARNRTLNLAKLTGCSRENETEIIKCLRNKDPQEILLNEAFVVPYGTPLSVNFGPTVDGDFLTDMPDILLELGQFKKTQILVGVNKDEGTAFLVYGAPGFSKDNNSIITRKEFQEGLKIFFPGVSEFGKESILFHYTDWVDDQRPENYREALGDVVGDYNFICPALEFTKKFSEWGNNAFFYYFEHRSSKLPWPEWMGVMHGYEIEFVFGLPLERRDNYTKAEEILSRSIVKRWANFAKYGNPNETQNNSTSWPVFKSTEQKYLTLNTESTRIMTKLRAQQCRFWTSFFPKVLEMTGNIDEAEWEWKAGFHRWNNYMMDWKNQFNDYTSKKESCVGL

Chain of Acetylcholinesterase (P22303 whole entry): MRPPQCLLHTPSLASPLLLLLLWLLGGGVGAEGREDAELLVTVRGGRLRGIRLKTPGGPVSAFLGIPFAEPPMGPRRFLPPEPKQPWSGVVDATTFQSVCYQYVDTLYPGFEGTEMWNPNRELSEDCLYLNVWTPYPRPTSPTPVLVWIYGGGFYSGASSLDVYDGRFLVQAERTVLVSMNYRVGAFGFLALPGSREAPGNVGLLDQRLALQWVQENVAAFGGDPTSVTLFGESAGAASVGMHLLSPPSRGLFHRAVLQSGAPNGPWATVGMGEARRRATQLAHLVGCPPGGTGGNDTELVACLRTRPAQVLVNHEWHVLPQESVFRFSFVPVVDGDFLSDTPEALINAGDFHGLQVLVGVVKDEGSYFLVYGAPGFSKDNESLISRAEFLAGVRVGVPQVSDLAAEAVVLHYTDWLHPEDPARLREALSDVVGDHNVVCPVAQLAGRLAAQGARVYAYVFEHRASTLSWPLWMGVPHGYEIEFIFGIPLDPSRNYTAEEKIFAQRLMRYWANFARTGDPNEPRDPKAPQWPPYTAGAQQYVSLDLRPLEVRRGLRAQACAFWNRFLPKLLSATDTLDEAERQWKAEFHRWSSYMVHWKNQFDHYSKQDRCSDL

Row | Structure (SMILES) | Activity (T67 [1]) | Activity (T67 [2]) | inhibition [3] | IC50 (Acetylcholinesterase) | Activity (Bos taurus [4]) | Activity (Bos taurus [5]) | IC50 (Cholinesterase)
1 | CCN(CCCCCCNC1=CC(=O)C(NCCCNC(=O)CCCCC2CCSS2)=CC1=O)Cc1ccccc1OC (stereo unspecified) | Active | Active | 34.4% | 150 nM | Active | Active | 21000 nM
2 | O=C(CCCCC1CCSS1)NCCCNc1c2c(nc3cc(Cl)ccc13)CCCC2 (stereo unspecified) |  | inactive | < 10% |  |  |  | 
3 | CCN(CCCNC1=CC(=O)C(NCCCCCCNC(=O)CCCCC2CCSS2)=CC1=O)Cc1ccccc1OC (stereo unspecified) | Active | Active | 31.8% | 160 nM | Active | Active | 11100 nM
4 | CCN(CCCNC1=CC(=O)C(NCCCNC(=O)CCCCC2CCSS2)=CC1=O)Cc1ccccc1OC (stereo unspecified) | Active | Active | 19.2% | 190 nM | Active | Active | 212000 nM
5 | CCN(CCCCCCNC1=CC(=O)C(NCCCCCCN(CC)Cc2ccccc2OC)=CC1=O)Cc1ccccc1OC [MEMOQUIN] |  |  |  | 1.5 nM |  |  | 
6 | CCN(CCCCCCNC1=CC(=O)C(NCCCCCCNC(=O)CCCCC2CCSS2)=CC1=O)Cc1ccccc1OC (stereo unspecified) | Active | Active | 45.4% | 100 nM | Active | Active | 4990 nM
